Common to all, as to assay type: functional
One test relates to HCT-116. Put plainly: Growth inhibition of human HCT116 cells. Put shortly:
(§1)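 NCI DTP 60-cell-line screen, second stage: five-dose testing across the human tumour panel. GI₅₀ taken as the concentration needed to inhibit cell growth by 50% in each cell line.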

Test [1] relates to Malme-3M. Put plainly: Growth inhibition of human MALME-3M cells. Summed up: as §1
A further test concerns SW-620. Put plainly: Growth inhibition of human SW620 cells. Summed up:
(§2)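 This is the second, five-dose stage of the NCI DTP 60-cell-line screen. GI50 is the concentration that inhibits cell growth by 50%, derived for each cell line.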

A further test has as its system K562. The experiment in a line: Growth inhibition of human K562 cells. Summed up: as §1
In the next test the test system is U-251. The experiment in a line: Growth inhibition of human U251 cells. Summed up: as §2
The test system of another test is T47D. Put plainly: Growth inhibition of human T47D cells. Put shortly:
as §2

A further test deals with CCRF-CEM. The experiment in a line: Growth inhibition of human CCRF-CEM cells. Summed up:
as §1

The next test deals with A498. The experiment in a line: Growth inhibition of human A498 cells. Put shortly:
as §1

Another test relates to OVCAR-8. Put plainly: Growth inhibition of human OVCAR8 cells. Put shortly:
(§3)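 Part of the NCI DTP 60-cell-line panel. After the single-dose stage, cells were tested at five doses. Read-out is the GI50, the concentration giving 50% inhibition of cell growth, derived for each cell line.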

For a further test, the system named is NCI-H522. The experiment in a line: Growth inhibition of human NCI-H522 cells. Summed up: as §3
For a further test, the system named is HCT-15. Put plainly: Growth inhibition of human HCT15 cells. Summed up: as §1
The subject of a further test is A549. Put plainly: Growth inhibition of human A549 cells. Put shortly:
as §1

The next test deals with UO-31. Put plainly: Growth inhibition of human UO31 cells. Put shortly: as §2
Another test relates to SK-MEL-5. The experiment in a line: Growth inhibition of human SK-MEL-5 cells. Put shortly:
as §3

The subject of a further test is EKVX. The experiment in a line: Growth inhibition of human EKVX cells. Summed up:
as §1

Another test has as its system NCI/ADR-RES. The experiment in a line: Growth inhibition of human NCI/ADR-RES cells. Summed up: as §3
The next test has as its system OVCAR-5. The experiment in a line: Growth inhibition of human OVCAR5 cells. Summed up: as §3
The test system of the next test is SR. The experiment in a line: Growth inhibition of human SR cells. Summed up: as §2
For the next test, the system named is SK-MEL-2. The experiment in a line: Growth inhibition of human SK-MEL-2 cells. Put shortly:
as §3

For another test, the system named is MDA-MB-468. Put plainly: Growth inhibition of human MDA-MB-468 cells. Put shortly:
as §3

The test system of another test is MCF7. Put plainly: Growth inhibition of human MCF7 cells. Summed up:
as §3

Test [2] is described as follows: Growth inhibition of human Hs 578T cells. Summed up: as §1
A further test has as its system SNB-75. Put plainly: Growth inhibition of human SNB75 cells. Put shortly:
as §2

The next test relates to OVCAR-4. Put plainly: Growth inhibition of human OVCAR4 cells. Put shortly: as §3
The next test has as its system HCC 2998. The experiment in a line: Growth inhibition of human HCC2998 cells. Put shortly: as §1
A further test concerns LOX IMVI. The experiment in a line: Growth inhibition of human LOXIMVI cells. Put shortly: as §1
A further test deals with TK-10. The experiment in a line: Growth inhibition of human TK10 cells. Summed up: as §2
Test [3] has as its system IGROV-1. Put plainly: Growth inhibition of human IGROV1 cells. Put shortly: as §1
The subject of a further test is RXF 393. The experiment in a line: Growth inhibition of human RXF393 cells. Summed up:
as §3

The next test relates to NCI-H322M. Put plainly: Growth inhibition of human NCI-H322M cells. Summed up: as §3
The subject of test [4] is IGROV-1. The experiment in a line: Growth inhibition of human IGROV1 cells assessed as cell growth at 10 uM relative to untreated control. The following applies: read-out: Activity. Put shortly: (§4)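 NCI DTP 60-cell-line screen, first stage: a single 10 µM dose of compound given to the human tumour panel. Result reported as percent growth relative to control, on a mean growth graph.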

Test [5] relates to Malme-3M. The experiment in a line: Growth inhibition of human MALME-3M cells assessed as cell growth at 10 uM relative to untreated control. The following applies: read-out: Activity. Put shortly: as §4

The values below come from ChEMBL document CHEMBL2021842, “COMPARE analysis of the toxicity of an iminoquinone derivative of the imidazo[5,4-f]benzimidazoles with NAD(P)H:quinone oxidoreductase 1 (NQO1) activity and computational docking of quinones as NQO1 substrates” (Bioorg Med Chem, 2012).

Structures are written as SMILES.

As for `N=C1c2nc3n(c2C(=O)c2nc4n(c21)CCCC4)CCCC3`, the concentration for 50% growth inhibition (GI50) is 19.5 µM in the test with HCT-116; 1.86 µM in the test with Malme-3M [1]; 3.72 µM with SW-620; 20.4 µM with K562; 10 µM with U-251; 17.4 µM with T47D. For the same compound, the GI50 with CCRF-CEM is 49 µM; in the test with A498, 6.03 µM; in the test on OVCAR-8, 31.6 µM; in the test on NCI-H522, 4.57 µM; in the test on HCT-15, 2.63 µM; with A549, 2.04 µM. Further, the GI50 with UO-31 was 2.34 µM; in the test with SK-MEL-5, 1.2 µM; in the test with EKVX, 25.1 µM; in the test on NCI/ADR-RES, 35.5 µM; in the test with OVCAR-5, 2.63 µM; with SR it was 8.51 µM. In addition, the GI50 with SK-MEL-2 is 38 µM; in the test on MDA-MB-468 it was 14.8 µM; in the test with MCF7, 1.86 µM; in test [2], 2.19 µM; in the test with SNB-75, 2.19 µM; with OVCAR-4, 34.7 µM. The GI50 in the test with HCC 2998 is 4.79 µM; in the test with LOX IMVI, 0.562 µM; in the test with TK-10, 70.8 µM; in the test with IGROV-1 [3], 42.7 µM; with RXF 393, 16.6 µM; with NCI-H322M, 1.7 µM.
For `O=C1c2nc3n(c2C(=O)c2nc4n(c21)CCCC4)CCCC3`, the growth at 10 µM in the test on IGROV-1 [4] is 107%; in the test on Malme-3M [5], 79.6%.
